Yeast growth inh: reduces growth of yeast BB579 in restrictive medium; S. cerevisiae BB579 growth, OD615, 48 h; inhibition, % at 10 µM; 0.51% of 140,000 active;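 active means inhibition above a set limit, 3 SD over the mean compound inhibition, cut at about 44% in these data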
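test system = yeast BB579 (DeaD) | buffer or medium = restrictive CSMM-D medium | doses = single compound dose of 10 µM, 0.25% DMSO final | times = 4 h preincubation and 48 h exposure at 30 °C | technique = culture absorbance at 615 nm | benchmarks = amphotericin B 10 µg/mL, positive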
Measles CPE: protection of cells from measles virus; Measles virus-infected cells, CPE protection, absorbance; protection (pct of control), % at 4 µM; 1.5% of 140,000 active; AID 841; in the data active means protection mostly above about 24%, no sharp cut-off; inactive means mostly below about 26%
Yeast lifespan up: extends the lifespan of yeast. inhibition of the nicotinamide effect, % at 10 µM. 0.68% of 130,000 active. S. cerevisiae growth with nicotinamide, OD615; deaD strain in restrictive glucose medium;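 active means inhibition above a set limit, placed 3 SD over the median of all compounds, cut at about 26% in these data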;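 further: 0% = nicotinamide-treated wells and 100% = cells grown without nicotinamide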
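System: Modified budding yeast, DeaD strain | Buffer or medium: Restrictive glucose medium | Also added: 1.5 mM nicotinamide | Doses: 10 µM single point, 0.25% DMSO | Schedule: 48 h compound exposure at 30 °C, humidified | Detection: Absorbance at 615 nm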
RAM inhibit: blocks the yeast RAM network; S. cerevisiae dse1pr::URA3 reporter, 5-FOA growth OD615, 2 d; analog-sensitive cbk1-as2 kinase mutant strain; 1.8% of 190,000 active; AID 868; inhibition, % at 50 µM;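 active means inhibition above a set limit, 3 SD over mean compound inhibition, cut at about 8.4% in these data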;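 further: 0% = DMSO-only wells with no growth and 100% = 10 µM 1-NA-PP1 full growth; inhibition rescues growth on 5-FOA so higher OD means more RAM inhibition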
* marks the source's active call; other numbers are inactive results; . = no result given. Sampled rows, rich in hits. Any-hit rate of the full collection: about 3.8%.

SMILES	Yeast growth inh	Measles CPE	Yeast lifespan up	RAM inhibit
C/C(N)=C(/C#N)C(=O)CSc1nc2scc(-c3ccccc3)c2c(=O)n1C	.	.	.	9.6*
O=C(O)c1ccc(N(c2ccccc2)c2ccccc2)cc1	44.4*	18.3	.	2.0
COC(=O)NNC(=S)Nc1ccc(Br)cc1	.	.	.	1.4
CCc1ccc(S(=O)(=O)NCCc2cn3cccc(C)c3n2)s1	.	.	.	-0.1
CCOc1ccc(S(=O)(=O)n2cc(-c3ccc(F)cc3)c(N)n2)cc1	-7.5	1.7	-3.8	6.2
COc1ccc(N2CCN(c3oc(COc4ccc(Cl)cc4Cl)nc3C#N)CC2)cc1	-13.2	4.0	-6.5	3.5
O=C(O)c1ccccc1Nc1ccccc1C(=O)O	-7.3	3.8	-12.6	4.4
COc1ccc(C(=O)/C=C/c2cn(CC(O)CN3CCOCC3)c3ccccc23)cc1 (stereo not drawn)	-12.3	3.1	-6.2	-0.7
CCSc1nnc(NC(=O)C2(C)Cc3ccccc3C(=O)O2)s1 (stereo not drawn)	-2.6	3.4	37.2*	-1.2
O=C(NCCc1ccccc1)C1CCC(CNS(=O)(=O)c2cccs2)CC1 (stereo not drawn)	.	.	.	4.3
COC(=O)c1ccc(CSc2nc3ccccc3c(=O)n2CC(C)C)o1	-41.7	23.0	-13.1	9.1*
O=C(NCc1cccnc1)C1CCCN(S(=O)(=O)c2ccc(Br)cc2)C1 (stereo not drawn)	-38.2	25.8	-2.8	1.4
CNC(=O)c1cc2c(s1)-c1ccccc1CC2	.	.	.	0.8
CCCn1nc(C(=O)Nc2cccc(C(=O)OC)c2)c2ccccc2c1=O	-28.1	8.7	-18.6	8.9*
CNC(=O)c1sc(N2N=C3/C(=C/c4ccccc4)CCCC3C2c2ccccc2)nc1C (stereo not drawn)	-45.6	11.1	-14.9	9.9*
CCCn1c(N2CCN(C)CC2)nc2c1c(=O)[nH]c(=O)n2C	-3.7	15.9	.	2.2
CCN1C(=O)/C(=C/c2ccc(C)s2)SC1=Nc1ccc(OC)cc1	-26.2	7.7	-10.7	9.1*
CC(C1CC1)N(Cc1ccccc1)C(=S)Nc1cccc(C(F)(F)F)c1 (stereo not drawn)	-33.0	3.5	30.6*	6.1
COc1ccc(OC)c(NC(=O)CSc2nnc(C)n2Cc2ccccc2)c1	-12.9	9.8	-8.3	9.2*
N#CCCN(C(=O)COC(=O)c1ccc(CNS(=O)(=O)c2ccc(F)c(Cl)c2)cc1)c1ccc(F)cc1	-23.5	22.5	-5.3	11.1*
O=c1c2ccccc2c(C=Nc2cccc(S(=O)(=O)NCc3ccco3)c2)c(O)n1-c1ccc(Cl)cn1	-35.7	5.5	2.1	8.6*
O=C(O)C(=O)/C(=C\c1cccc2ccccc12)c1ccc2ccccc2n1	-45.7	3.7	30.0*	1.9
CC(=O)c1c(C)oc2c1C(=O)c1ccccc1C2=O	62.5*	10.8	-7.0	0.0
COc1ccc(N2C(=O)N(Cc3cccc(F)c3)c3ccccc3S2(=O)=O)cc1	.	.	.	8.8*
CCOC(=O)CN1C(=O)SC(CC(=O)Nc2nccs2)C1=O (stereo not drawn)	-49.7	36.4*	-7.5	-0.8
SMILES	Yeast growth inh	Measles CPE	Yeast lifespan up	RAM inhibit
O=C(NC(=S)Nc1cccc(Cl)c1N1CCCCC1)c1ccco1	-28.6	3.8	18.1	9.7*
CCOC(=O)c1c(NC(=O)Cc2cccs2)sc(C(=O)NC2CCCCC2)c1C	-26.4	3.6	-2.4	5.1
CC(=O)N=Nc1[nH]c(N)c2ccccc12	.	.	.	2.5
Cc1ccccc1NCc1nnc2n1CCCCC2	.	.	.	0.2
O=C1OCC2=C1C(c1ccccc1)CC(=O)N2c1ccccc1 (stereo not drawn)	.	.	.	-0.9
CN(Cc1ccccc1)Cc1nc2c(c(=O)n(C)c(=O)n2C)n1Cc1ccccc1Cl	-31.9	52.8*	-6.8	2.2
CCCc1ccc(Oc2c(-c3ccc(O)c(C)c3O)n[nH]c2C)cc1	99.4*	11.8	-14.5	9.1*
CCN(CC)C(=O)CSc1nc2sc3c(c2c(=O)n1-c1ccc(C)cc1)CC(C)(C)SC3	-43.7	6.9	-8.8	3.4
COc1cccc(C(C(=O)NC2CCCC2)N(C(=O)c2ccco2)c2ccc(-n3cnnn3)c(C)c2)c1OC (stereo not drawn)	.	.	.	1.0
O=C(O)c1ccc(S(=O)(=O)N2CCC(c3nc(-c4ccccc4Cl)no3)CC2)cc1	-44.1	7.0	-12.0	5.6
CC(=O)Oc1ccc2ccccc2c1C(NC(=O)Cc1ccccc1)c1ccccc1 (stereo not drawn)	-77.6	3.2	4.0	9.6*
CC(=O)N1CCCc2cc(S(=O)(=O)NCCC3=CCCCC3)ccc21	14.2	2.0	-22.2	-0.9
O=C(O)c1ccc(Cl)c(S(=O)(=O)Nc2ccc3cn[nH]c3c2)c1	.	.	.	0.7
CCCc1[nH][nH]c(=O)c1C(c1cccc(Cl)c1)C(C#N)C#N (stereo not drawn)	-57.9	19.0	16.9	2.3
CN1CCN(C2=Cc3ccc(Cl)cc3Sc3ccc(F)cc32)CC1	85.9*	14.2	.	2.1
COC(=O)c1c(NC(=O)c2ccc(N(C)S(=O)(=O)c3ccc(C)cc3)cc2)sc2c1CCCC2	-34.5	3.7	8.8	4.3
CCOC(=O)N1CCN(C(=O)CN(c2ccc(OCc3ccccc3)cc2)S(C)(=O)=O)CC1	-54.0	27.7*	11.9	-0.8
C=C(CCC(=O)c1ccccc1)C(=O)c1ccccc1	-29.0	5.5	30.6*	-1.9
Cc1noc(C)c1C(=O)NCCCc1ccccc1	-32.0	38.1*	-7.0	1.5
COC(=O)CNC(=O)c1nn(-c2cccc(OC)c2)c(=O)c2ccccc12	-27.7	44.4*	-5.0	2.5
C=C(C(=O)c1ccccc1)C(c1ccccc1)C(C)C(=O)c1ccccc1 (stereo not drawn)	-7.5	21.6	10.7	6.0
CCC(CC)NC(=O)COC(=O)CCC(=O)c1ccc(Cl)cc1	.	.	.	-0.7
Cc1nc(-c2ccccc2)cc(N2CCCC2)n1	-36.5	33.0*	-1.3	0.6
COc1cc(C(=O)NCC(=O)OCC(=O)c2ccc[nH]2)cc(OC)c1OC	-25.9	17.4	-4.1	1.5
O=C(Cc1ccc(-n2c(=O)[nH]c3ccsc3c2=O)cc1)N1CCN(c2ccc(Cl)cc2)CC1	-25.8	16.9	2.5	8.4*
SMILES	Yeast growth inh	Measles CPE	Yeast lifespan up	RAM inhibit
COCCNC(=O)C(=O)NCC1OCCCN1S(=O)(=O)c1cccs1 (stereo not drawn)	-2.1	16.1	-3.7	1.2
C/C(=C/C(=O)Nc1cccc(F)c1)N1CCCC1	.	.	.	2.2
CC1CN(CC(O)COC(c2ccccc2)c2ccccc2)CC(C)O1 (stereo not drawn)	-23.2	30.7*	-0.5	0.9
Cc1ccc(-c2nc(CN(Cc3cnn(C)c3)C(C)C)c(C)o2)o1	.	.	.	1.8
Cc1ccccc1NC(=O)OCc1cccnc1Sc1ccc(Cl)cc1	-24.7	5.4	-9.3	9.9*
CCOC(=O)N1CCC(NC(=O)CCCN2C(=O)CSc3ncccc32)CC1	-11.3	7.5	7.2	0.8
CCCNc1ncnc2nc[nH]c12	-15.0	40.3*	-8.8	0.9
O=c1c2[nH]c3ccccc3c2ncn1Cc1ccco1	-17.0	11.0	71.9*	4.0
CCOC(=O)N1CCN(C(=O)CS(=O)(=O)c2cn(Cc3ccccc3C)c3ccccc23)CC1	-44.5	9.1	-1.9	4.8
O=C(CN1CCCCC1)Nc1ccccc1	12.9	30.3*	3.1	1.2
